Test results from ChEMBL document CHEMBL1921722, “In vitro and in vivo evaluation of select kahalalide F analogs with antitumor and antifungal activities” (Bioorg Med Chem, 2011).
pIC50: −log10 of the molar value. ≈ marks a conversion by molar mass, not a printed value.

Legend:
A498 [1] = test: Cytotoxicity against human A498 cells by sulforhodamine B assay; type: functional
Summary of the method: (§1)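 Run at NCI in the DTP 60-cell-line human tumor panel by standard procedure. Compounds were first screened at a single concentration, then tested at five tenfold-spaced concentrations. GI50 is the concentration reducing treated-cell growth to half that of untreated controls; TGI is the concentration completely halting growth.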

A498 [2] = test: Cytotoxicity against human A498 cells assessed as cell growth at 80 uM by sulforhodamine B assay relative to control; type: functional; conditions: read-out: Activity; summary of the method: as §1
K562 [3] = test: Cytotoxicity against human K562 cells assessed as cell growth at 800 nM by sulforhodamine B assay relative to control; type: functional; conditions: read-out: Activity
DU-145 [4] = test: Cytotoxicity against human DU145 cells assessed as cell growth at 8 nM by sulforhodamine B assay relative to control; type: functional; conditions: read-out: Activity; summary of the method: as §1
K562 [5] = test: Cytotoxicity against human K562 cells assessed as cell growth at 80 nM by sulforhodamine B assay relative to control; type: functional; conditions: read-out: Activity
SR = test: Cytotoxicity against human SR cells assessed as cell growth at 80 nM by sulforhodamine B assay relative to control; type: functional; conditions: read-out: Activity
HCT-15 [6] = test: Cytotoxicity against human HCT15 cells by sulforhodamine B assay; type: functional
Summary of the method: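 Run by the NCI Developmental Therapeutics Program on its 60-line human tumour cell panel using the standard procedure. Compounds went through a single-concentration prescreen first, and those active by NCI criteria went on to a five-concentration growth-inhibition test. GI50 is the concentration that cuts growth of treated cells to half that of untreated control cells.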

Aspergillus fumigatus = test: Antimicrobial activity against Aspergillus fumigatus ATCC 90906 by CLSI method; type: functional, organism-based
DU-145 [7] = test: Cytotoxicity against human DU145 cells assessed as cell growth at 800 nM by sulforhodamine B assay relative to control; type: functional; conditions: read-out: Activity
EKVX [8] = test: Cytotoxicity against human EKVX cells assessed as cell growth at 800 nM by sulforhodamine B assay relative to control; type: functional; conditions: read-out: Activity
HT-29 = test: Cytotoxicity against human HT-29 cells assessed as cell growth at 80 nM by sulforhodamine B assay relative to control; type: functional; conditions: read-out: Activity
ACHN = test: Cytotoxicity against human ACHN cells assessed as cell growth at 8 uM by sulforhodamine B assay relative to control; type: functional; conditions: read-out: Activity; summary of the method: as §1
Malme-3M = test: Cytotoxicity against human MALME-3M cells assessed as cell growth at 8 nM by sulforhodamine B assay relative to control; type: functional; conditions: read-out: Activity
OVCAR-5 = test: Cytotoxicity against human OVCAR5 cells assessed as cell growth at 8 uM by sulforhodamine B assay relative to control; type: functional; conditions: read-out: Activity
KM12 [9] = test: Cytotoxicity against human KM12 cells assessed as cell growth at 80 uM by sulforhodamine B assay relative to control; type: functional; conditions: read-out: Activity
HCT-15 [10] = test: Cytotoxicity against human HCT15 cells assessed as cell growth at 80 uM by sulforhodamine B assay relative to control; type: functional; conditions: read-out: Activity
NCI/ADR-RES [11] = test: Cytotoxicity against human NCI/ADR-RES cells assessed as cell growth at 8 uM by sulforhodamine B assay relative to control; type: functional; conditions: read-out: Activity
PC-3 = test: Cytotoxicity against human PC3 cells assessed as cell growth at 80 nM by sulforhodamine B assay relative to control; type: functional; conditions: read-out: Activity
RXF 393 [12] = test: Cytotoxicity against human RXF393 cells by sulforhodamine B assay; type: functional
Summary of the method: (§2)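 NCI Developmental Therapeutics Program 60-cell-line human tumor panel screen, run at NCI. A single-concentration pre-screen was followed by a five-concentration dose-response in 10-fold steps. GI50 is the concentration that reduces growth of treated cells to half that of untreated control cells. TGI is the concentration that completely halts growth.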

OVCAR-4 [13] = test: Cytotoxicity against human OVCAR4 cells assessed as cell growth at 80 nM by sulforhodamine B assay relative to control; type: functional; conditions: read-out: Activity
SNB-75 = test: Cytotoxicity against human SNB75 cells assessed as cell growth at 800 nM by sulforhodamine B assay relative to control; type: functional; conditions: read-out: Activity
NCI-H226 [14] = test: Cytotoxicity against human NCI-H226 cells assessed as cell growth at 80 uM by sulforhodamine B assay relative to control; type: functional; conditions: read-out: Activity
HCC 2998 = test: Cytotoxicity against human HCC2998 cells assessed as cell growth at 8 uM by sulforhodamine B assay relative to control; type: functional; conditions: read-out: Activity
MDA-MB-435 = test: Cytotoxicity against human MDA-MB-435 cells assessed as cell growth at 80 nM by sulforhodamine B assay relative to control; type: functional; conditions: read-out: Activity
SF-539 = test: Cytotoxicity against human SF539 cells assessed as cell growth at 800 nM by sulforhodamine B assay relative to control; type: functional; conditions: read-out: Activity
786-0 = test: Cytotoxicity against human 786-0 cells assessed as cell growth at 80 uM by sulforhodamine B assay relative to control; type: functional; conditions: read-out: Activity; summary of the method: as §1
OVCAR-4 [15] = test: Cytotoxicity against human OVCAR4 cells assessed as cell growth at 80 uM by sulforhodamine B assay relative to control; type: functional; conditions: read-out: Activity
NCI-H226 [16] = test: Cytotoxicity against human NCI-H226 cells assessed as cell growth at 8 nM by sulforhodamine B assay relative to control; type: functional; conditions: read-out: Activity
NCI/ADR-RES [17] = test: Cytotoxicity against human NCI/ADR-RES cells by sulforhodamine B assay; type: functional; summary of the method: as §2
NCI-H23 = test: Cytotoxicity against human NCI-H23 cells by sulforhodamine B assay; type: functional; summary of the method: as §2
EKVX [18] = test: Cytotoxicity against human EKVX cells assessed as cell growth at 8 uM by sulforhodamine B assay relative to control; type: functional; conditions: read-out: Activity
T47D = test: Cytotoxicity against human T47D cells assessed as cell growth at 80 nM by sulforhodamine B assay relative to control; type: functional; conditions: read-out: Activity
SF-268 = test: Cytotoxicity against human SF268 cells by sulforhodamine B assay; type: functional
A549 = test: Cytotoxicity against human A549 cells by sulforhodamine B assay; type: functional; summary of the method: as §1
NCI-H322M = test: Cytotoxicity against human NCI-H322M cells assessed as cell growth at 80 uM by sulforhodamine B assay relative to control; type: functional; conditions: read-out: Activity
KM12 [19] = test: Cytotoxicity against human KM12 cells assessed as cell growth at 800 nM by sulforhodamine B assay relative to control; type: functional; conditions: read-out: Activity
OVCAR-3 = test: Cytotoxicity against human OVCAR3 cells assessed as cell growth at 800 nM by sulforhodamine B assay relative to control; type: functional; conditions: read-out: Activity
RXF 393 [20] = test: Cytotoxicity against human RXF393 cells assessed as cell growth at 800 nM by sulforhodamine B assay relative to control; type: functional; conditions: read-out: Activity
KM12 [21] = test: Cytotoxicity against human KM12 cells assessed as cell growth at 80 nM by sulforhodamine B assay relative to control; type: functional; conditions: read-out: Activity
M14 = test: Cytotoxicity against human M14 cells assessed as cell growth at 80 nM by sulforhodamine B assay relative to control; type: functional; conditions: read-out: Activity

Compound: C/C=C1\NC(=O)[C@H](Cc2ccccc2)NC(=O)[C@@H](C(C)C)NC(=O)[C@@H]([C@@H](C)CC)NC(=O)[C@H](NC(=O)[C@H](NC(=O)[C@H](CCCNCc2ccc(N3CCOCC3)cc2)NC(=O)[C@H]2CCCN2C(=O)[C@H](NC(=O)[C@@H](NC(=O)[C@@H](NC(=O)[C@H](NC(=O)CCCC(C)C)C(C)C)[C@@H](C)O)C(C)C)C(C)C)[C@@H](C)CC)[C@@H](C)OC(=O)[C@H](C(C)C)NC1=O
- GI50 (A498 [1]): 1580 nM
- LC50 (A498 [1]): 7410 nM
- TGI (A498 [1]; read-out: pTGI (converted)): 3470 nM
- growth at 80 µM (A498 [2]): -91%
- growth at 0.8 µM (K562 [3]): 102%
- growth at 0.008 µM (DU-145 [4]): 99%
- growth at 0.08 µM (K562 [5]): 100%
- growth at 0.08 µM (SR): 106%
- GI50 (HCT-15 [6]; read-out: GI50): 264 nM
- TGI (HCT-15 [6]; read-out: TGI): 814 nM
- GI50 (HCT-15 [6]; read-out: pGI50 (converted)): 263 nM
- TGI (HCT-15 [6]; read-out: pTGI (converted)): 813 nM
- pIC50 (Aspergillus fumigatus): 5.30
- MFC (Aspergillus fumigatus): 20 µM (≈ 33.1 µg/mL)
- MIC (Aspergillus fumigatus): 10 µM (≈ 16.5 µg/mL)
- growth at 0.8 µM (DU-145 [7]): -77%
- growth at 0.8 µM (EKVX [8]): 53%
- growth at 0.08 µM (HT-29): 93%
- growth at 8 µM (ACHN): -84%
- growth at 0.008 µM (Malme-3M): 100%
- growth at 8 µM (OVCAR-5): -74%
- growth at 80 µM (KM12 [9]): 9%
- growth at 80 µM (HCT-15 [10]): -45%
- growth at 8 µM (NCI/ADR-RES [11]): -43%
- growth at 0.08 µM (PC-3): 97%
- GI50 (RXF 393 [12]): 1580 nM
- LC50 (RXF 393 [12]): > 75900 nM
- TGI (RXF 393 [12]; read-out: pTGI (converted)): 3550 nM
- growth at 0.08 µM (OVCAR-4 [13]): 102%
- growth at 0.8 µM (SNB-75): 54%
- growth at 80 µM (NCI-H226 [14]): -26%
- growth at 8 µM (HCC 2998): -81%
- growth at 0.08 µM (MDA-MB-435): 99%
- growth at 0.8 µM (SF-539): 93%
- growth at 80 µM (786-0): -66%
- growth at 80 µM (OVCAR-4 [15]): -15%
- growth at 0.008 µM (NCI-H226 [16]): 94%
- GI50 (NCI/ADR-RES [17]): 1410 nM
- LC50 (NCI/ADR-RES [17]): 21400 nM
- TGI (NCI/ADR-RES [17]; read-out: pTGI (converted)): 3470 nM
- GI50 (NCI-H23): 1550 nM
- LC50 (NCI-H23): 6310 nM
- TGI (NCI-H23; read-out: pTGI (converted)): 3090 nM
- growth at 8 µM (EKVX [18]): -76%
- growth at 0.08 µM (T47D): 89%
- GI50 (SF-268): 1450 nM
- GI50 (A549; read-out: GI50): 175 nM
- GI50 (A549; read-out: pGI50 (converted)): 174 nM
- growth at 80 µM (NCI-H322M): -18%
- growth at 0.8 µM (KM12 [19]): -15%
- growth at 0.8 µM (OVCAR-3): 46%
- growth at 0.8 µM (RXF 393 [20]): 97%
- growth at 0.08 µM (KM12 [21]): 99%
- growth at 0.08 µM (M14): 97%
